“Also recorded” adds a separate entry of the source. Where two headings read alike, the source gives them in different places. Non-standard residues stand in square brackets, D forms with d.
Legend:
glioma cell invasion = conditions: ref [6]; cited from earlier work
breast carcinoma = conditions: ref [20]; cited from earlier work
[1] = test system: ERK activation (activated human T cells); test: CXCL12-induced ERK phosphorylation; format: cell-based
In short: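 About 10 million activated T cells per 0.5 ml per treatment, pretreated with test compound (20µM) for 30 min at 37°C. CXCL12 was then added to 10nM final. Cells were washed, harvested and lysed in RIPA buffer with protease and phosphatase inhibitors at 1, 3 and 10 min. Protein was measured by Bradford. 30μg lysate was run on 4-20% SDS-PAGE, blotted to nitrocellulose, and phospho-ERK detected by ECL.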

pancreatic carcinoma = conditions: ref [21]; cited from earlier work
[2] = test system: CXCR4 mediated HIV viral entry; conditions: ref [19]; cited from earlier work
[3] = ref [22]; cited from earlier work
CXCR4 [4] = conditions: ref [15]; cited from earlier work
GHS-R = conditions: cited from earlier work
[5] = test system: CXCR4 (GHOST-CXCR4 cells); test: Fluorokine; format: binding
obese mice = conditions: ref [24], cited from earlier work
HIV1-IIIB (CXCR4 tropic) = test: HIV1-IIIB propagation in activated PBMCs; format: cell-based, HIV-1; conditions: activated human PBMCs
In short: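 PBMCs were activated 3 days with PHA 5μg/ml and IL-2 10 units/ml, then washed into cRPMI at 10^6/ml. Cells were pretreated 30 min at 37°C with the test compound and infected with HIV1-IIIB (10ng/ml p24) for 3 h. Cells were washed, replated at 500,000/ml in triplicate, and compound re-added. Supernatant p24 was measured by ELISA on days 3, 6 and 9 and expressed as % of virus-only control. Three donors were used.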

CXCR4 [6] = test: CXCR4 binding and activity, overall statement; format: cell-based, human; conditions: T cells and PBMCs; summary statement
[7] = test system: CXCR4 (primary human T cells); test: CXCL12-induced T cell Transwell chemotaxis; format: cell-based; conditions: CXCL12 10nM, 5 h 37°C, mean ±SEM of three experiments
[8] = test system: CXCR4 (primary human T cells); test: CXCL12-induced intracellular calcium mobilization in primary human T cells; format: cell-based; conditions: Fura-2AM, CXCL12 10nM
In short: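 Human T cells were enriched from Ficoll-isolated PBMCs on T-cell enrichment columns, loaded with Fura-2-AM, and washed. They were then pretreated 20 min with the test compound at various concentrations. CXCL12 was added to 10nM final. Ca++ release was monitored in a luminescence spectrometer (ex 340 and 380 nm, em 510 nm) and expressed as the 340/380 ratio. At least three experiments were run.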

[9] = obese mice, repeated administration

With c1cc(CN2CCCNCCNCCCNCC2)ccc1CN1CCCNCCNCCCNCC1 [AMD3100] as the compound, how does the “effect on glioma cell invasion” value (glioma cell invasion) read?
Its value is “blocks glioma cell invasion”.

What about the “effect on metastasis of breast carcinoma” value (breast carcinoma) of the same compound?
Its value is “blocks”.

What about the “block of ERK activation after CXCL12 treatment” value ([1]; activated human T cells, 10^-6M AMD3100, data not shown) of the same compound?
The value was 80%.

What about the “effect on metastasis of pancreatic carcinoma” value (pancreatic carcinoma) of the same compound?
The value was “blocks”.

What about the “effect on CXCR4 mediated HIV viral entry” value [2] of the same compound?
The value was “block CXCR4 mediated HIV viral entry”.

What about the “effect on allergy and collagen induced arthritis” value [3] of the same compound?
Its value is “decreases allergy and collagen induced arthritis”.

What about the CXCR4 blocking (CXCR4 [4]) of the same compound?
The CXCR4 blocking was “potent CXCR4 [15] blocking agent”.

Which “activity at GHS-R” value (GHS-R; ref [9]) does the source give for H-H[dW]AW[dF]K-NH2 [GHRP-6] here?
Its value is “GHS-R agonist”.

With H-H[dW][dK]W[dF]K-NH2 [DLS] as the compound, how does the “effect on chemokine ligand binding” value ([5]; 1/4/16 μg DLS, 30 min 37°C, flow cytometry MFI) read?
The value was “blocks chemokine ligand binding to receptor-positive cells”.

What about the “amount required for the observed inhibition of CXCL12 binding” value ([5]; GHOST-CXCR4 cells, flow cytometry, AMD3100 data not shown) of the same compound?
Its value is “microgram quantities”.

And the “activity at GHS-R” value (GHS-R; ref [8], [9])?
The value was “selective GHS-R antagonist”.

And the body weight (obese mice; [9])?
The body weight was “reduce body weight in obese mice”.

And the “glycemic control and insulin resistance” value (obese mice; [9])?
Its value is “improve their glycemic control and insulin resistance”.

What about the muscle mass (obese mice; obese mice) of the same compound?
The muscle mass was “without affecting the muscle mass”.

And the “size of abdominal fat pads” value (obese mice; obese mice)?
The value was “reduced the size of abdominal fat pads”.

And the adverse side effects (obese mice; rodent models)?
Its adverse side effects is “without any adverse side effects”.

What about the “effect on CXCR4-mediated HIV-1 entry and propagation” value (HIV1-IIIB (CXCR4 tropic)) of the same compound?
The value was “partially blocks CXCR4-mediated HIV-1 entry and propagation”.

What about the “effect on CXCL12 binding and activity through CXCR4” value (CXCR4 [6]) of the same compound?
The value was “block CXCL12 binding and activity through CXCR4; also recorded: modestly inhibit the binding and activity of CXCR4 receptor in human T cells”.

And the “effect on ERK activation in response to CXCL12” value ([1]; DLS 20μM, 30 min 37°C, CXCL12 10nM, Western blot)?
The value was “very modestly blocks ERK activation”.

What about the “effect on CXCL12-induced T cell migration” value [7] of the same compound?
Its value is “marked dose dependent inhibition; also recorded: inhibits CXCL12 induced activated T cell chemotaxis”.

And the “effect on CXCL12-induced calcium flux” value [8]?
Its value is “markedly inhibited in a dose dependent fashion; also recorded: partially inhibits CXCL12-induced Ca++ release; also recorded: modest inhibition of calcium mobilization”.
